Experimental data from ChEMBL document CHEMBL4354812, “N-Benzyl/Aryl Substituted Tryptanthrin as Dual Inhibitors of Indoleamine 2,3-Dioxygenase and Tryptophan 2,3-Dioxygenase” (J Med Chem, 2019).
Active and inactive are the calls of the source. The calls are words filed in the database; no cut-off is given here.

Experiments:
[1] = molecular target: T1, Tryptophan 2,3-dioxygenase (Homo sapiens, UniProt P48775); experiment: Uncompetitive inhibition of recombinant human TDO expressed in Escherichia coli BL21 (DE3) assessed as assessed as inhibition constant using varying concentration of L-tryptophan as substrate by Dixon plot analysis
Procedure, shortened: (§1)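 Enzymatic assays of the kynurenine-forming reaction were run with varying L-Trp. Ki was derived by plotting [S]/V against inhibitor concentration [I], with inhibition type assigned from the graphical pattern.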
Target sequence in this assay (P48775 whole entry): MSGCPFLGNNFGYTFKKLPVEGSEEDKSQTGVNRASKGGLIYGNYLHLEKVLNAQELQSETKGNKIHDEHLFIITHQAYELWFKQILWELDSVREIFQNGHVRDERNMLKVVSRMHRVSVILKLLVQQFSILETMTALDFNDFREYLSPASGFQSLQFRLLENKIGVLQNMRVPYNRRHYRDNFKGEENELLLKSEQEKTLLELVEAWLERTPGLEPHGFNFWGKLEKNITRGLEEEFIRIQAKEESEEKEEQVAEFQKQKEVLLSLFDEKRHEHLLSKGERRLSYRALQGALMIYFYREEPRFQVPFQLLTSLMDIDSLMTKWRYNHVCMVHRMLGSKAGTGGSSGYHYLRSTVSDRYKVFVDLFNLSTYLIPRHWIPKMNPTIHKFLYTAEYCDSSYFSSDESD

[2] = molecular target: T1, Tryptophan 2,3-dioxygenase; experiment: Inhibition of human TDO transfected in HEK293 cells assessed as reduction in kynurenine production using L-tryptophan as substrate incubated for 12 hrs; assay type: cell-based
Procedure, shortened: (§2)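 U87 MG cells (hIDO2) or HEK293 cells (hTDO) were transiently transfected at 80% confluence, with empty vector as control. After 18 h, cells were seeded 2.5 × 10⁴/well in medium with 200 μM L-Trp. Compound serial dilutions were added after a further 6 h (IDO2) or 12 h (TDO). Reactions were stopped 24 h (IDO2) or 8 h (TDO) later with TCA, heated 65 °C 15 min, and Kyn read with DMAB at 492 nm. IC50 by nonlinear regression.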
Target sequence in this assay (P48775 whole entry): as above

[3] = molecular target: T2, Indoleamine 2,3-dioxygenase 2 (Homo sapiens, UniProt Q6ZQW0); experiment: Inhibition of C-terminal His6-tagged human IDO2 (14 to 420 residues) expressed in Escherichia coli BL21 (DE3) assessed as reduction in conversion of L-tryptophan to N-formyl kynurenine using L-tryptophan as substrate after 30 mins by methylene blue dye based microplate reader analysis
T2 sequence (Q6ZQW0 whole entry): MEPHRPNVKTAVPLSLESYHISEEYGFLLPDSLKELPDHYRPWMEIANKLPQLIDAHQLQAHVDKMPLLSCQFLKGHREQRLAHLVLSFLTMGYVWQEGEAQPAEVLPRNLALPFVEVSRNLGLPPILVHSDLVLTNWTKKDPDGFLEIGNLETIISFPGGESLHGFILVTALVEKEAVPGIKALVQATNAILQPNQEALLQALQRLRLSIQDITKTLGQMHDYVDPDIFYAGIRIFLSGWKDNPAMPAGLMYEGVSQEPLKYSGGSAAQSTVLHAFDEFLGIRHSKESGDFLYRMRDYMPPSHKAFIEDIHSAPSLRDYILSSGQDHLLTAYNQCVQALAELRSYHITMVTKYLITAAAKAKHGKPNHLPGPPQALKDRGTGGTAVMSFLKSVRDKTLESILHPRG
Procedure, shortened: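 Recombinant enzyme with L-Trp substrate, ascorbic acid 40 mM, methylene blue 20 μM and catalase 200 μg/mL in potassium phosphate buffer. Conditions were pH 7.0 with 400 μM L-Trp for TDO, and pH 7.5 with 30 mM L-Trp for IDO2. Reaction ran 30 min at 37 °C, stopped with TCA, heated 65 °C 15 min. Kyn detected with DMAB at 492 nm. IC50 by nonlinear regression.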

[4] = molecular target: T2, Indoleamine 2,3-dioxygenase 2; experiment: Uncompetitive inhibition of C-terminal His6-tagged human IDO2 (14 to 420 residues) expressed in Escherichia coli BL21 (DE3) assessed as inhibition constant using varying concentration of L-tryptophan as substrate by Dixon plot analysis; procedure, shortened: as §1
[5] = molecular target: T2, Indoleamine 2,3-dioxygenase 2; experiment: Inhibition of human IDO2 transfected in human U87MG cells assessed as reduction in kynurenine production using L-tryptophan as substrate incubated with for 6 hrs; assay type: cell-based; procedure, shortened: as §2
[6] = molecular target: T3, Indoleamine 2,3-dioxygenase 1 (Homo sapiens, UniProt P14902); experiment: Inhibition of IDO1 in IFN-gamma stimulated human HeLa cells assessed as reduction in kynurenine production incubated for 18 hrs; assay type: cell-based
Procedure, shortened: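 HeLa cells were seeded 25 000/well overnight, then exposed to inhibitor dilutions with 100 ng/mL human IFN-γ (final) for 18 h at 37 °C. Medium was treated with TCA at 50 °C for 30 min to hydrolyze NFK to Kyn. Kyn was read with 2% DMAB at 492 nm. IC50 by nonlinear regression.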
Target sequence in this assay (P14902 whole entry): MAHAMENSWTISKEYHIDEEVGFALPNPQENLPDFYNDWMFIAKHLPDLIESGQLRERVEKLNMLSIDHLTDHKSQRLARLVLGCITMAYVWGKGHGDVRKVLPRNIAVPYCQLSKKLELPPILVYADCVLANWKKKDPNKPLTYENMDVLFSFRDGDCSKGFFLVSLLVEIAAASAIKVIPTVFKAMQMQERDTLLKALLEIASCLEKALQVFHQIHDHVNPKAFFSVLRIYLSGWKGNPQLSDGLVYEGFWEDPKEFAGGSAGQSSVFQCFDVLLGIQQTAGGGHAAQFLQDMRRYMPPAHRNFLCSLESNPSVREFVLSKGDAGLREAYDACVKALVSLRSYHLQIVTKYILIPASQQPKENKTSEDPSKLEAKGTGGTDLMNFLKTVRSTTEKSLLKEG

[7] = molecular target: T1, Tryptophan 2,3-dioxygenase; experiment: Inhibition of recombinant human TDO expressed in Escherichia coli BL21 (DE3) assessed as reduction in conversion of L-tryptophan to N-formyl kynurenine using L-tryptophan as substrate after 30 mins by methylene blue assay
Target sequence in this assay (P48775 whole entry): as the sequence (P48775 whole entry) above

[8] = molecular target: T1, Tryptophan 2,3-dioxygenase; experiment: Mixed uncompetitive inhibition of recombinant human TDO expressed in Escherichia coli BL21 (DE3) assessed as inhibition constant using varying concentration of L-tryptophan as substrate by Dixon plot analysis; procedure, shortened: as §1
Target sequence in this assay (P48775 whole entry): as above

[9] = molecular target: T3, Indoleamine 2,3-dioxygenase 1; experiment: Uncompetitive inhibition of recombinant human IDO1 expressed in Escherichia coli BL21 cells assessed inhibition constant using varying concentration of L-tryptophan as substrate by Dixon plot analysis; procedure, shortened: as §1
Target sequence in this assay (P14902 whole entry): as the sequence (P14902 whole entry) above

H22 [10] = experiment: Antitumor activity against mouse H22 cells implanted in Kunming mouse assessed as reduction in tumor volume at 100 mg/kg, po qd administered for 2 weeks and measured at 2 days interval during compound dosing relative to control; assay type: functional; design: scale not given: the % may be the effect or the level left
Procedure, shortened: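 H22 ascites cells (2 × 10⁶/mouse) passaged twice intraperitoneally in Kunming mice, diluted in saline, then implanted sc into the right forelimb (2 × 10⁶ cells). Therapy began once the tumor reached 5 mm diameter: oral dosing once daily in 0.5% CMC-Na, vehicle controls, for 2 weeks. Calipers every 2 days; volume = long × short²/2. n = 9−10 mice/group.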

[11] = tested on: Lewis lung carcinoma cell line; experiment: Antitumor activity against mouse LLC cells implanted in C57BL/6 mouse assessed as reduction in tumor volume at 100 mg/kg, po qd administered for 2 weeks and measured at 2 days interval during compound dosing relative to control; assay type: functional; design: scale not given: the % may be the effect or the level left
Procedure, shortened: (§3)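 Tumor cells (LLC, or H22 ascites cells after two intraperitoneal passages in Kunming mice) injected sc into the right forelimb at 2 × 10⁶ per mouse, in female 6–8-week C57BL/6 or Kunming mice. Oral dosing once daily began at 5 mm tumor diameter and continued 2 weeks. Vehicle was 0.5% CMC-Na. Volume was read by caliper every 2 days as long × short²/2. Tumors were weighed at sacrifice. n = 9–10/group.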

[12] = tested on: Lewis lung carcinoma cell line; experiment: Antitumor activity against mouse LLC cells implanted in C57BL/6 mouse assessed as reduction in tumor weight at 100 mg/kg, po qd administered for 2 weeks and measured post-treatment; assay type: functional, organism-based; procedure, shortened: as §3
Homo sapiens = species: Homo sapiens; experiment: Inhibition of IDO1/TDO in IFNgamma-treated human HeLa cells assessed as T cell proliferation at 1 uM measured after 2 days in presence of IL-2, anti-CD3 and IFN-gamma by CFSE dye based flow cytometry analysis (reference value: 11.7 %); design: scale not given: the % may be the effect or the level left
Procedure, shortened: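 CFSE-labelled human PBMC lymphocytes (1 × 10⁶/well) were cocultured with HeLa cells (2 × 10⁵/well), a 5:1 ratio, in 150 U/mL IL-2, 100 ng/mL anti-CD3 and 60 ng/mL IFN-γ. Compound was tested at 40 nM, 200 nM, 500 nM or 1 μM. Proliferation was read by flow cytometry after 2 days, three independent experiments.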

[13] = molecular target: T4, Indoleamine 2,3-dioxygenase 2 (Homo sapiens) (UniProt Q6ZQW0); experiment: Binding affinity to human IDO2 at 200 uM by STD NMR spectrometry analysis
T4 sequence (whole entry): T2 sequence (Q6ZQW0 whole entry)

Mus musculus [14] = experiment: In vivo blockade of kynurenine pathway in Kunming mouse implanted with mouse H22 cells assessed as decrease in kynurenine level in serum at 100 mg/kg, po qd for 2 weeks by HPLC analysis; assay type: functional, organism-based
Procedure, shortened: (§4)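 H22 tumor-bearing Kunming mice received oral dosing once daily in 0.5% CMC-Na for 2 weeks. Serum Trp and Kyn were measured by HPLC on a C18 column with 15 mM sodium acetate (pH 3.6) containing 4% acetonitrile, UV detection at 280 and 360 nm. Kyn/Trp ratio calculated. n = 9–10/group.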

H22 [15] = experiment: Antitumor activity against mouse H22 cells implanted in Kunming mouse assessed as reduction in tumor weight at 100 mg/kg, po qd administered for 2 weeks and measured post-treatment; assay type: functional, organism-based; procedure, shortened: as §3
[16] = molecular target: T1, Tryptophan 2,3-dioxygenase; experiment: Binding affinity to human TDO assessed as change in spectral signal at 200 uM by CPMG NMR spectrometry analysis
Target sequence in this assay (P48775 whole entry, looked up): as the sequence (P48775 whole entry) above

[17] = molecular target: T4, Indoleamine 2,3-dioxygenase 2 (Homo sapiens); experiment: Binding affinity to human IDO2 assessed as change in spectral signal at 200 uM by CPMG NMR spectrometry analysis
[18] = molecular target: T1, Tryptophan 2,3-dioxygenase; experiment: Binding affinity to human TDO at 200 uM by STD NMR spectrometry analysis
Target sequence in this assay (P48775 whole entry, looked up): as the sequence (P48775 whole entry) above

Mus musculus [19] = experiment: In vivo blockade of kynurenine pathway in Kunming mouse implanted with mouse H22 cells assessed as increase in tryptophan level in serum at 100 mg/kg, po qd for 2 weeks by HPLC analysis; assay type: functional, organism-based; procedure, shortened: as §4
[20] = molecular target: T3, Indoleamine 2,3-dioxygenase 1; experiment: Competitive inhibition of recombinant human IDO1 expressed in Escherichia coli BL21 cells assessed as apparent inhibition constant using varying concentration of L-tryptophan as substrate by Dixon plot analysis
Target sequence in this assay (P14902 whole entry): as the sequence (P14902 whole entry) above

[21] = molecular target: T3, Indoleamine 2,3-dioxygenase 1; experiment: Inhibition of recombinant human IDO1 expressed in Escherichia coli BL21 cells assessed as reduction in conversion of L-tryptophan to N-formyl kynurenine using L-tryptophan as substrate after 30 mins by methylene blue dye based microplate reader analysis
Target sequence in this assay (P14902 whole entry): as above

[22] = molecular target: T3, Indoleamine 2,3-dioxygenase 1; experiment: Noncompetitive inhibition of recombinant human IDO1 expressed in Escherichia coli BL21 cells assessed inhibition constant using varying concentration of L-tryptophan as substrate by Dixon plot analysis; procedure, shortened: as §1
Target sequence in this assay (P14902 whole entry): as above

[23] = molecular target: T2, Indoleamine 2,3-dioxygenase 2; experiment: Noncompetitive inhibition of C-terminal His6-tagged human IDO2 (14 to 420 residues) expressed in Escherichia coli BL21 (DE3) assessed as inhibition constant using varying concentration of L-tryptophan as substrate by Dixon plot analysis; procedure, shortened: as §1
[24] = molecular target: T3, Indoleamine 2,3-dioxygenase 1; experiment: Binding affinity to heme in human IDO1 assessed as Soret band red shift from 405 nm to […] at 375 uM and pH 6.5 under normal atmospheric condition by UV-vis spectroscopy analysis
Target sequence in this assay (P14902 whole entry, looked up): as the sequence (P14902 whole entry) above

Ki [1]	IC50 [2]	IC50 [3]	IC50 [5]	IC50 ([6]; read-out: IC50)	IC50 [7]	Ki [8]	SMILES	also measured
0.34 µM	0.07 µM						O=C1c2cc(F)ccc2-n2c1nc1ccc(CN3CCOCC3)cc1c2=O	
	0.29 µM	41.6 µM	17.8 µM	0.76 µM	3.15 µM	0.67 µM	O=C1c2cc(F)ccc2-n2c1nc1ccc(N3CCNCC3)cc1c2=O	Ki [4]: 36.9 µM; Ki ([9]; read-out: Ki): 6.08 µM
	0.07 µM					0.13 µM	CC(C)(C)OC(=O)N1CCN(Cc2ccc3nc4n(c(=O)c3c2)-c2ccc(F)cc2C4=O)CC1	
							Cn1cc(C[C@H](N)C(=O)O)c2ccccc21 [(L)-1-METHYLTRYPTOPHAN]	Activity (H22 [10]): 15.8%; Activity [11]: 33.6%; Activity [12]: Active; Activity (Homo sapiens): 15.8%; Activity [13]: inactive; Activity (Mus musculus [14]): Active; Activity (H22 [15]): Active; Activity [16]: inactive; Activity [17]: inactive; Activity [18]: inactive; Activity (Mus musculus [19]): inactive
18 µM	0.47 µM	82.6 µM	48.7 µM	2.96 µM	6.75 µM		CN1CCN(c2ccc3nc4n(c(=O)c3c2)-c2ccccc2C4=O)CC1	Ki [4]: 48.7 µM; Ki ([9]; read-out: Ki): 7.57 µM
2.36 µM	0.5 µM	79.9 µM	20.3 µM		6.4 µM		O=C1c2cc(F)ccc2-n2c1nc1ccc(N3CCOCC3)cc1c2=O	Ki [4]: 39.1 µM; Ki [20]: Not Active; IC50 ([6]; hela): Not Active; IC50 [21]: Not Active; Ki [22]: Not Active; Ki [9]: Not Active
1.24 µM	0.27 µM	91.3 µM	90.9 µM	0.59 µM	3.82 µM		CN(C)c1ccc2nc3n(c(=O)c2c1)-c1ccc(F)cc1C3=O	Ki [23]: 45.3 µM; Ki ([9]; read-out: Ki): 8.82 µM
		10.3 µM					NS(=O)(=O)NCCNc1nonc1C(=NO)Nc1ccc(F)c(Br)c1 [EPACADOSTAT]	
	0.25 µM	46.8 µM	79 µM	1.87 µM	2.59 µM	0.17 µM	CN1CCN(c2ccc3nc4n(c(=O)c3c2)-c2ccc(F)cc2C4=O)CC1	Ki [23]: 19.9 µM; Ki ([22]; read-out: Ki): 6.92 µM
							NS(=O)(=O)NCCNc1nonc1/C(=N/O)Nc1ccc(F)c(Br)c1	Activity [24]: Active
	0.06 µM					0.09 µM	CN(C)Cc1ccc2nc3n(c(=O)c2c1)-c1ccc(F)cc1C3=O	
0.12 µM	0.09 µM						O=C1c2cc(F)ccc2-n2c1nc1ccc(CN3CCNCC3)cc1c2=O	
1.56 µM	3.7 µM	40.1 µM	22.2 µM	2.24 µM	10.1 µM		O=C1c2cc(F)ccc2-n2c1nc1ccc(N3CCCCC3)cc1c2=O	Ki [4]: 26.8 µM; Ki ([9]; read-out: Ki): 4.34 µM

SMILES	Ki [1]	IC50 [2]	IC50 [3]	IC50 [5]	IC50 ([6]; read-out: IC50)	IC50 [7]	Ki [8]	also measured
CN1CCN(Cc2ccc3nc4n(c(=O)c3c2)-c2ccccc2C4=O)CC1		0.18 µM			0.18 µM		0.42 µM	
